APP 5'UTR act: activators of APP 5'UTR luciferase reporter, primary screen, SH-SY5Y cells; AID 1276, 2008; 1% of 190,000 active; SH-SY5Y APP 5'UTR luciferase reporter, luminescence; zero percent = DMSO vehicle wells; activation, % at 2 µM;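 active = activation above a set limit, based on mean plus 3 SD of controls, cut at about 140% in these data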
STAT1 act: STAT1 signaling activators, primary screen, cell-based, HTS, luciferase reporter. 2.6% of 200,000 active. AID 932, 2007. activation (% of control), % at 5.5 µM. NIH 3T3 STAT1-luciferase reporter, IFN-gamma, luminescence; 100% = IFN-gamma alone, no compound;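 active = activation above the screen-wide mean activation plus 3 SD, cut at about 130% in these data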
FLuc stim CS: FLuc activators, initial screening, artefact control for FLuc-dependent activation tests, biochemical, ATPlite luminescence | Luciferin 4-monooxygenase (Photinus pyralis), P08659 | ATPlite luciferase biochemical, 10 min; 0 = ATP-free wells, 1 = DMSO control | activation factor at 10 µM | 200,000 tested, under 10 active | AID 1027, 2008;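 active = luciferase activation factor, scaled between plate controls, of at least 2 with compound at 10 µM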
Target sequence (P08659 whole entry, looked up): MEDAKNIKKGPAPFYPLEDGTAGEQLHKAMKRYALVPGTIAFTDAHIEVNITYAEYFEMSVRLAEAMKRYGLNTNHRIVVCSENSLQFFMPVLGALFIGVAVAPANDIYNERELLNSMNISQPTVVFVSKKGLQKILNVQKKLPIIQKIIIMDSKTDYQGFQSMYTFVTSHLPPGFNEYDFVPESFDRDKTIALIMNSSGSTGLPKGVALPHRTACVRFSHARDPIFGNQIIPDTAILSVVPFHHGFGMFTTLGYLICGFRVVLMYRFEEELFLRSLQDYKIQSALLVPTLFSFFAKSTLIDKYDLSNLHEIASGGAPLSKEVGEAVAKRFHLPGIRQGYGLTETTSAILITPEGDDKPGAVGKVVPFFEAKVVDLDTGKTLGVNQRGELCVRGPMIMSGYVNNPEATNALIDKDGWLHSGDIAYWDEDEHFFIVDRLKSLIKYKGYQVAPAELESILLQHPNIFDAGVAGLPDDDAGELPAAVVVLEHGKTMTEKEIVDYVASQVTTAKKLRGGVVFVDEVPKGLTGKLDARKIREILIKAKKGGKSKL
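Material: Luciferase/luciferin reagent mix; Doses: test compounds dosed from 2 mM stocks in 100% DMSO; Schedule: 10 min incubation after luciferase reagent addition, room temperature; Measured by: luminescence from luciferase reaction; Read-out: luminescence gain marking luciferase activators.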
FLuc inhib CS: firefly luciferase enzyme inhibitors, primary screen, artefact control for luciferase-based inhibitor screens, biochemical, luminescence, ATPLite; Luciferin 4-monooxygenase (Photinus pyralis), P08659; 10 min; inhibition, % at 10 µM; 1.5% of 200,000 active;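 active = inhibition above about 50% when tested at 10 µM, limit read from the data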
APP transl inh: inhibitors of APP translation via 5'UTR reporter, primary screen, APP 5'UTR luciferase, SH-SY5Y cells; SH-SY5Y APP 5'UTR-luciferase reporter, luminescence; AID 1285, 2008; 0.82% of 190,000 active; inhibition, % at 2 µM;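 active = inhibition above a set limit, derived from the sample mean plus 3 SD, cut at about 45% in these data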
NF-kB neuron act: activators of NF-kB expression in neurons, primary screen, cell-based, HTS | 1.6% of 190,000 active | fold change at 12.5 µM | human neuronal cells, NF-kB reporter expression; active compounds read high; in the data active = fold change above about 3.3
Of the large screens only hits and unclear results are named; the others gave an inactive call. Only some compounds are listed: those with a hit (about 4.8% of all), similar ones and a draw of the others.

CCOc1ccccc1/C=N/NC(=O)CNC(=O)c1cccs1	none
CC(=O)Nc1ccc(NC(=O)Nc2ccccc2C)cc1	none
COc1ccc2nc(N=Nc3c(O)ccc4ccccc34)sc2c1	APP transl inh 69.3
O=C(NN(c1ccccc1)c1ccccc1)c1ccc([N+](=O)[O-])o1	NF-kB neuron act 3.5
CN(N=Nc1ccc([N+](=O)[O-])cc1)c1ccccc1	STAT1 act 139
CCOc1ccc2nc(NC(=O)c3cccnc3)sc2c1	STAT1 act 132, FLuc inhib CS 60
Nc1ccc(-c2nc3ncccc3o2)c(Cl)c1	STAT1 act 145.0, FLuc inhib CS 72.5
CCOC(=O)CSc1nc2ccc(N)cc2s1	none
CCN1C(=O)c2ccc(C(=O)Nc3ncc(C)s3)cc2C1=O	FLuc inhib CS 86
COc1cccc(C(=O)Nc2cccc(SC)c2)c1	STAT1 act 129
CCc1cc(=O)[nH]c(SCc2ccc(C)cc2)n1	none
Cc1ccc(C)c2c(SC(C)C(=O)NCc3ccco3)nc(-c3ccccc3)nc12 (stereo not given)	none
Cc1ccc(OC(=O)c2ccc(S(=O)(=O)N(C)C)cc2)c(-n2nc3ccccc3n2)c1	NF-kB neuron act 4.48
CSc1nc2ccccc2n1CC(=O)Nc1cc(C(F)(F)F)ccc1N1CCOCC1	none
CC(Sc1nc(-c2ccccc2)cs1)C(=O)Nc1ccc(Cl)cn1 (stereo not given)	none
CCOc1ccc(C(=O)NC(=S)Nc2cccc(NC(=O)c3ccco3)c2)cc1[N+](=O)[O-]	none
CC1=NN(C(=O)c2c(Br)c(C)nn2C)C(O)(C(F)(F)F)C1 (stereo not given)	none
CS(=O)(=O)N1CCC(C(=O)Nc2ccc3c(c2)OCCO3)CC1	none
CNc1nc(-c2ccc3c(c2)CCN3C(=O)c2ccccc2C)cs1	APP 5'UTR act 193.2, STAT1 act 145.4, NF-kB neuron act 3.79
COc1ccc(-c2cc3nc4c(c(=O)n3[nH]2)CCC4)cc1	FLuc inhib CS 51.5
Clc1ccc(-n2ncc3c(NCc4ccccn4)ncnc32)cc1	STAT1 act 149.6
Oc1ccc2ccccc2c1C=Nc1cc(C(F)(F)F)ccc1N1CCCC1	none
CN=c1scc(-c2ccccc2F)n1/N=C(\C)c1cccnc1	APP 5'UTR act 186.4, STAT1 act 131.8, FLuc inhib CS 73.0, NF-kB neuron act 5.97
Cc1ccc(-c2cnc3cc(C)nn3c2)cc1	APP 5'UTR act 147, FLuc inhib CS 91, NF-kB neuron act 5.7
COc1ccc(N/C=C\C(=O)c2ccc(C)cc2)cc1OC	STAT1 act 143
Cc1ccc(OC(=O)c2cccc(S(=O)(=O)N3CCCC3)c2)c(-n2nc3ccccc3n2)c1	NF-kB neuron act 3.54
O=C(NCCc1ccccc1)c1cc(-c2ccco2)on1	STAT1 act 131.9, NF-kB neuron act 5.78
CSc1nsc(SCC(=O)N2CCCCC2)n1	STAT1 act 130
Cc1ccc(C2=[N+]([O-])C3(CCCCC/C3=N\NC(N)=S)N(O)C2(C)C)o1 (stereo not given)	none
Clc1ccc(SCc2cn3cccnc3n2)cc1	none
O=C(O)CCSCCCN1C(=O)c2cccc3cccc(c23)C1=O	none
O=C(O)c1cccnc1SCC(=O)N1CCCCCC1	none
CC(C)(C)c1ccc(-c2noc(CCC(=O)N3CCOCC3)n2)cc1	FLuc inhib CS 83
Cc1nc(SCc2ccccc2)nc2c1CCC2	STAT1 act 147.8
Cc1sc2nc(SCC(=O)NCCOCCO)n(C)c(=O)c2c1C	none
c1ccc(CSc2ncccn2)cc1	none
CCCN1C(=O)c2ccc(C(=O)Nc3nccs3)cc2C1=O	none
CCOC(=O)c1sc(/N=C/c2c(O)ccc3ccccc23)cc1C	none
CC1=NN(C(=O)CCc2ccccc2)C(O)(c2ccncc2)C1 (stereo not given)	none
CCn1c2ccccc2c2cc(/C=N/NC(=O)c3ccccc3C)ccc21	APP transl inh 79.4
CCc1cc[n+](-c2nc3ccccc3nc2C(=C=[N-])C#N)cc1	NF-kB neuron act 4.99
Cc1ccc(-c2cc(C(=O)NCc3ccccn3)c3ccccc3n2)cc1	none
OC(COc1ccc(CNCc2cccnc2)cc1)CN1CCc2ccccc2C1 (stereo not given)	none
COc1ccc(C(=O)Oc2c(CN3CCOCC3)cc(Cl)c3cccnc23)cc1OC	none (no result: FLuc stim CS, FLuc inhib CS, NF-kB neuron act)
CCc1ccc(NC2=NCC(c3ccccc3)S2)cc1 (stereo not given)	STAT1 act 130
Cc1cccc(NC(=O)c2ccc(OC3CSC3)cc2)c1	APP 5'UTR act 158, FLuc inhib CS 80, NF-kB neuron act 3.8
Cn1cccc1C(=O)OCc1csc(-c2ccccc2)n1	APP 5'UTR act 150, STAT1 act 134, FLuc inhib CS 61, NF-kB neuron act 5.8
COc1cccc(C(=O)/C=C/Nc2cc(C)ccc2O)c1	STAT1 act 134, FLuc inhib CS 62, NF-kB neuron act 25
O=C(/C=C/Nc1ccc(Br)cc1F)c1ccco1	FLuc inhib CS 96.6, NF-kB neuron act 4.7
C=CCN(C(=O)CNC(=O)c1cccs1)C(C(=O)NC(C)(C)C)c1ccccc1 (stereo not given)	none
COc1ccc(OC)c(-c2nnc(NC(=O)C(C)Sc3nncn3C)s2)c1 (stereo not given)	none
NC(=O)COc1ccc(/C=N/NS(=O)(=O)c2ccccc2)cc1	none
CCNC(=O)C(=O)NCC1OCCCN1S(=O)(=O)c1cccs1 (stereo not given)	none
CC(C)(C)n1ncc2c(=O)n(CC(=O)NCc3ccccc3Cl)cnc21	APP 5'UTR act 193, STAT1 act 145
CC(=O)N[C@@H](C)C(=O)OC(C)C(=O)Nc1cccc([N+](=O)[O-])c1 (stereo not given in full)	none
CC1(C)Cc2nc3sc(C(=O)NCCCO)c(N)c3cc2CS1	none
COc1cc(C=O)ccc1OCCCOc1ccccc1C(=O)O	STAT1 act 148
O=C(Nc1nc2ccccc2[nH]1)C1CC1	none
Cc1cc(NC(=O)/C=C/c2ccccc2Cl)no1	STAT1 act 135.4
CC(=C/c1ccccc1)/C=N/NC(=O)c1ccc2nc[nH]c2c1	FLuc inhib CS 81.9
COc1cc(C(=O)N/N=C/c2ccc(OC(=O)N3CCOCC3)cc2)cc(OC)c1OC	APP transl inh 61
CCOC(=O)C1(Cc2ccccc2C)CCCN(C(=O)CCc2cccnc2)C1 (stereo not given)	none
O=C(N/N=C/c1ccc[nH]1)c1ccc(COc2cccc3cccnc23)cc1	APP transl inh 46.1 (no result: NF-kB neuron act)
O=C(Nc1cc2c(oc1=O)CCCC2=O)c1cccc(Cl)c1	none

Screens from PubChem.
